The source of these data is ChEMBL document CHEMBL4342521 (J Med Chem, 2020).

The IC50 is the point on the concentration scale where inhibition reaches its midpoint. One may read the inhibition as the percentage by which the read-out fell short of the control. The AUC is concentration integrated over time. High values mean more exposure, low ones less exposure.

Active and inactive are the calls of the source. No cut-off for these calls is given here.

Data set [1] addresses Histone deacetylase 4 (Homo sapiens, UniProt P56524). Put plainly: Inhibition of recombinant human HDAC4 using Boc-Lys (trifluoroacetyl)-AMC as substrate preincubated for 1 hr followed by substrate addition and measured after 2 hrs by fluorescence based micro plate reader analysis. The essentials: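 Recombinant enzyme was preincubated with serially varied inhibitor for 1 h at 30 °C. Boc-Lys(trifluoroacetyl)-AMC was then added to a final 50 μM and incubated 2 h at 30 °C. The reaction was stopped with developer containing trypsin and TSA, and fluorescence (ex 360/em 460 nm) was read 30 min later. Inhibition was taken relative to control wells and fitted to a variable-slope log(inhibitor) curve. Values are the mean of at least three experiments.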

The target in data set [2] is Trypsin (Homo sapiens) (UniProt P07477+P07478+P35030). Nature of the data set: Inhibition of trypsin (unknown origin). The class given is protein assay.
Data set [3] concerns NCI-H460. Put plainly: Antiproliferative activity against human NCI-H460 cells assessed as reduction in cell viability after 48 hrs by CellTiter-Blue assay. The class given is functional. The conditions noted are these: NCI-H460, 48 h, read-out: LC50 (the source's name). The essentials: (§1)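 Cells grown in RPMI1640 with 10% FBS at 37 °C, 5% CO₂. 5,000–10,000 cells/well were pre-incubated overnight, and a time-zero CellTiter-Blue read was taken. Six 10-fold dilutions (top final 10 μM) were applied for 48 h, followed by 0.125 mg/mL CellTiter-Blue for 2–4 h. Resorufin fluorescence was read at ex 560/em 590 nm. […] Triplicates.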
(The colour change of resazurin is a common sign of viable cells or microbes.)

Data set [4] relates to HCC 2998. Nature of the data set: Antiproliferative activity against human HCC2998 cells assessed as reduction in cell viability after 48 hrs by CellTiter-Blue assay. It is filed as functional. The conditions noted are these: HCC 2998, 48 h, read-out: LC50 (the source's name). A digest of the protocol:
as §1

Data set [5] concerns KM12. Nature of the data set: Antiproliferative activity against human KM12 cells assessed as reduction in cell viability after 48 hrs by CellTiter-Blue assay. The class given is functional. The conditions noted are these: KM12, 48 h, read-out: LC50 (the source's name). The essentials:
as §1

The subject of data set [6] is SNB-75. Put plainly: Antiproliferative activity against human SNB75 cells assessed as reduction in cell viability after 48 hrs by CellTiter-Blue assay. The class given is functional. The conditions noted are these: SNB-75, 48 h, read-out: LC50 (the source's name). The essentials:
(§2)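 NCI-60 panel lines grown in RPMI1640 with 10% FBS at 37 °C, 5% CO₂. Seeded at 5,000–10,000 cells/well and pre-incubated overnight. Exposed for 48 h to six 10-fold dilutions (top final 10 μM), with a time-zero plate read at dosing. CellTiter-Blue (0.125 mg/mL) for 2–4 h, fluorescence 560/590 nm, triplicate curves.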

Data set [7] concerns LOX IMVI. Put plainly: Antiproliferative activity against human LOXIMVI cells assessed as reduction in cell viability after 48 hrs by CellTiter-Blue assay. The class given is functional. The following applies: read-out: LC50 (the source's name). The essentials:
as §1

The subject of data set [8] is MDA-MB-435. Put plainly: Antiproliferative activity against human MDA-MB-435 cells assessed as reduction in cell viability after 48 hrs by CellTiter-Blue assay. It is filed as functional. The following applies: MDA-MB-435, 48 h, read-out: LC50 (the source's name). The essentials:
as §1

In data set [9] the test system is SK-MEL-2. Nature of the data set: Antiproliferative activity against human SK-MEL-2 cells assessed as reduction in cell viability after 48 hrs by CellTiter-Blue assay. The class given is functional. The conditions noted are these: SK-MEL-2, 48 h, read-out: LC50 (the source's name). A digest of the protocol: as §1
For data set [10], the system named is 786-0. Put plainly: Antiproliferative activity against human 786-0 cells assessed as reduction in cell viability after 48 hrs by CellTiter-Blue assay. It is filed as functional. The conditions noted are these: 786-0, 48 h, read-out: LC50 (the source's name). A digest of the protocol:
as §1

Data set [11] has as its system SN12C. Nature of the data set: Antiproliferative activity against human SN12C cells assessed as reduction in cell viability after 48 hrs by CellTiter-Blue assay. It is filed as functional. The following applies: read-out: LC50 (the source's name). The essentials:
as §1

Data set [12] deals with MCF7. Put plainly: Antiproliferative activity against human MCF7 cells assessed as reduction in cell viability after 48 hrs by CellTiter-Blue assay. It is filed as functional. The following applies: MCF7, 48 h, read-out: LC50 (the source's name). The essentials:
as §1

The test system of data set [13] is T47D. Put plainly: Antiproliferative activity against human T47D cells assessed as reduction in cell viability after 48 hrs by CellTiter-Blue assay. The following applies: read-out: LC50 (the source's name). It is filed as functional. The essentials: as §2
The test system of data set [14] is MOLM-14. Nature of the data set: Antiproliferative activity agaisnt human MOLM14 cells expressing wild type p53/FLT3-ITD mutant assessed as cell death at 10 uM after 48 hrs by CellTiter-blue assay. It is filed as functional, cell-based.
For data set [15], the system named is RS4-11. Nature of the data set: Antiproliferative activity agaisnt human RS4:11 cells expressing wild type p53/FLT3 assessed as cell death at 10 uM after 48 hrs by CellTiter-blue assay. The class given is functional, cell-based.
The subject of data set [16] is MV4-11. Put plainly: Down regulation of FTL3 in human MV4-11 cells harboring wild type p53/FLT3-ITD mutant at 50 to 200 nM after 24 hrs by Western blot analysis. The class given is functional, cell-based. The essentials:
(§3)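 Cells (1,500,000 per well) grown 12 h, then drug-treated as specified. Lysed in RIPA buffer, sonicated, centrifuged, protein normalized by BCA. Run on 4–12% Bis-Tris gels in MES, transferred, probed overnight at 4 °C with primary antibodies at 1/1000. Actin served as reference for LC3-II quantitation.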
A general note: Immunoblotting shows a protein as a band on a membrane.

The subject of data set [17] is MV4-11. Put plainly: Inhibition of p53 degradation in human MV4-11 cells harboring wild type p53/FLT3-ITD mutant at 100 nM after 12 hrs in presence of MDM2 inhibitor RG7388 by Western blot analysis relative to control. It is filed as functional. The following applies: MV4-11, 12 h. A digest of the protocol:
as §3

The subject of data set [18] is HL-60. Nature of the data set: Induction of apoptosis in p53 null human HL60 cells harboring wild type FLT3 assessed as cleavage of pro-caspase 3 at 50 to 200 nM after 24 hrs by Western blot analysis. It is filed as functional, cell-based. A digest of the protocol:
as §3

Data set [19] deals with RS4-11. Nature of the data set: Down regulation of STAT5 expression in human RS4:11 cells harboring wild type p53/FLT3 assessed as cleavage of pro-caspase 3 at 50 to 200 nM after 24 hrs by Western blot analysis. The class given is functional, cell-based. The essentials:
as §3

Data set [20] has as its system MV4-11. Put plainly: Inhibition of p53 degradation in human MV4-11 cells at 200 nM after 24 hrs in presence of 5 nM bortezomib by Western blot analysis. It is filed as functional, cell-based. A digest of the protocol: as §3
Data set [21] concerns MV4-11. Nature of the data set: Induction of pro caspase 3 cleavage in human MV4-11 cells at 200 nM after 24 hrs in presence of 5 nM bortezomib by Western blot analysis. The class given is functional, cell-based. The essentials: as §3
The subject of data set [22] is MV4-11. Put plainly: Induction of apoptosis in human MV4-11 cells assessed as cleavage of pro caspase 3 at 200 nM after 24 hrs in presence of 50 uM z-VAD by Western blot analysis. The class given is functional, cell-based. A digest of the protocol:
as §3

Data set [23] has as its system MV4-11. Nature of the data set: Inhibition of autophagy in human MV4-11 cells assessed as cell death at 200 nM after 24 hrs in presence of 5 uM of chloroquine by CellTiter-blue dye based spectrophotometric analysis. It is filed as functional. A digest of the protocol:
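MV4-11 cells grown 12 h, then given 200 nM test agent alone or with z-VAD, chloroquine (5 μM) or wortmannin (100 nM) for 24 h. Viability by CellTiter-Blue (0.125 mg/mL, 2–4 h), resorufin fluorescence 560/590 nm, compared with t = 0 wells; n = 3.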

A short description of data set [24]: AUC (0 to infinity) in CD1 mouse at 20 mg/kg, po via gavage after 24 hrs by LC-MS/MS analysis. The class given is ADME, organism-based. Also on record: dose 20 mg/kg, time infinity, route oral. The following applies: in vivo. The essentials: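 Male CD-1 mice, fasted overnight, 3 per route; compound in PBS with 5% DMSO, iv bolus 5 mg/kg or oral gavage 20 mg/kg. Blood sampled at 5, 15, 30 min and 1–24 h. Plasma protein-precipitated with acetonitrile plus internal standard, quantified by LC-MS/MS (MRM). AUC by linear trapezoidal method; parameters by non-compartmental analysis.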

Chain of Histone deacetylase 4 (P56524 whole entry): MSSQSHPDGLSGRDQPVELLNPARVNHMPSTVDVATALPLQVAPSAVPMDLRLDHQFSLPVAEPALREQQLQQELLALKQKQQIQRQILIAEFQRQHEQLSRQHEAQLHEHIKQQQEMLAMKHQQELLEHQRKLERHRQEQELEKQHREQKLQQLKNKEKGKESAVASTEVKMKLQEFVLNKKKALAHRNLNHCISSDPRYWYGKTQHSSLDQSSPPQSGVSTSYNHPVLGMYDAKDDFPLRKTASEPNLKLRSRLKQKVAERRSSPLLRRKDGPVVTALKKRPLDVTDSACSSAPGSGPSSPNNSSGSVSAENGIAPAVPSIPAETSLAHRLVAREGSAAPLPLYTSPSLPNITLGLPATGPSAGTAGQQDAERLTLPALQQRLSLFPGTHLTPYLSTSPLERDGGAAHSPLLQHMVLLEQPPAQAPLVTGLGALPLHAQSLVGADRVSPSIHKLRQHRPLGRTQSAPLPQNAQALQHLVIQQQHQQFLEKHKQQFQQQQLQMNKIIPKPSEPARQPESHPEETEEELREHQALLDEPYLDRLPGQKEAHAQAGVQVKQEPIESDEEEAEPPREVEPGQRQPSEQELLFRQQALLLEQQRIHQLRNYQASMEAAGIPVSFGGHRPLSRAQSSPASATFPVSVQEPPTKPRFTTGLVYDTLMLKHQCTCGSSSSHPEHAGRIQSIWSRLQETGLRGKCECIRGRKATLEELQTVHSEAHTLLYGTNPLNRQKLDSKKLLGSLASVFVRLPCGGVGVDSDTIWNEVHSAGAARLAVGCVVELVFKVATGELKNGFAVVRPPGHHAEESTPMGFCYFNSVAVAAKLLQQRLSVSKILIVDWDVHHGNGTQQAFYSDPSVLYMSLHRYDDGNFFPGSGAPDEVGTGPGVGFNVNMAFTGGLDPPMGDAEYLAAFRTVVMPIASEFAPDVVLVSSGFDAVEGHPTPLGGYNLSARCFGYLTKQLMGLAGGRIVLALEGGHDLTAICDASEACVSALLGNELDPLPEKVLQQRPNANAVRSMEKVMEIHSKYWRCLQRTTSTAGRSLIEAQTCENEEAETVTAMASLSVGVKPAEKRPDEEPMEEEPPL

Take `CCCNNC(=O)/C=C/c1ccc(CNCCc2c(C)[nH]c3ccccc23)cc1.O=C(O)C(F)(F)F`: the IC50 in data set [1] is greater than 10 µM. Moreover, the inhibition result in [2] and in data set [23] was “inactive” throughout. Besides, the CC50 in data set [3] is greater than 10 µM; in [4], 1.76 µM; in data set [5], greater than 10 µM; in data set [6], greater than 10 µM; in [7], 0.537 µM; in data set [8] it was greater than 10 µM. For the same compound, the CC50 in data set [9], in data set [10], in data set [11], in data set [12] and in data set [13] was greater than 10 µM each time. Also, the outcome in data set [14], in data set [15], in data set [16] and in data set [21] was Active. Moreover, the inhibition at 0.1 µM in [17] amounted to 100%. In addition, the result in data set [18], in [19] and in data set [22] was inactive. Further, in data set [20], the inhibition result was “Active”. The AUC in [24] stood at 265 ng·h/mL.
